Among the data in ChEMBL document CHEMBL1121719, “1-Oxacephalosporins: enhancement of beta-lactam reactivity and antibacterial activity” (1981) are MIC and Relative hydrolysis rate values, retold here.

≈ marks a conversion by molar mass, not a printed value.

The subject of assay [1] is Escherichia coli. The experiment in a line: Inhibitory concentration of compound was tested against gram negative Escherichia coli 73. Format: functional. The gist of the method:
(§1)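 MIC by agar dilution on sensitivity test agar with serial twofold antibiotic dilutions. The inoculum was an overnight tryptose broth culture diluted to about 10⁶ cells/mL. Plates were incubated at 37 °C for 18-20 h. MIC was the lowest concentration inhibiting visible growth.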

Assay [2] relates to Beta-lactamase (Klebsiella sp.). The experiment in a line: Hydrolysis rate by the beta-lactamase from Klebsiella sp. 363 relative to cephaloridine (100).
Assay [3] has as its system Escherichia coli. The experiment in a line: Inhibitory concentration of compound was tested against gram negative Escherichia coli H organism. Type of assay: functional. The gist of the method:
as §1

Assay [4] deals with Beta-lactamase (Proteus vulgaris). The experiment in a line: Hydrolysis rate by the beta-lactamase from Proteus vulgaris 31 relative to cephaloridine.
The target of assay [5] is Beta-lactamase (Escherichia coli K-12) (UniProt P00811). The experiment in a line: Hydrolysis rate by the beta-lactamase from Escherichia coli 6 relative to cephaloridine. The gist of the method:
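Cells were grown statically in nutrient phosphate broth for 16 h at 37 °C and disrupted ultrasonically. β-lactamase was partially purified on CM-Sephadex C-50. Substrate (100 μM final) was hydrolysed in 0.1 M potassium phosphate pH 7.0 at 30 °C, with the enzyme diluted in buffer containing 0.001% gelatin. Rate came from the slope of UV optical density decrease and was expressed relative to cephaloridine = 100.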

The subject of assay [6] is Escherichia coli. The experiment in a line: Inhibitory concentration of compound was tested against gram negative Escherichia coli NIH JC-2. Format: functional. In a few lines: as §1
A further assay has as its system Proteus mirabilis. The experiment in a line: Inhibitory concentration of compound was tested against gram negative Proteus mirabilis PR-4.
In assay [7] the target is Beta-lactamase TEM (Escherichia coli) (UniProt P62593). The experiment in a line: Hydrolysis rate by the beta-lactamase from Escherichia coli W3110 RTEM relative to cephaloridine. In a few lines: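 Constitutive producers were grown statically in nutrient phosphate broth at 37 °C for 16 h, then sonicated. Enzyme was partially purified on DEAE-Sephadex A-25 (phosphate gradient, 0.01 M pH 8.0 to 0.5 M pH 6.2). Assay conditions: 0.1 M potassium phosphate pH 7.0, 30 °C, 0.001% gelatin in enzyme diluent, 100 μM final substrate. Hydrolysis rate was taken from the slope of UV absorbance decrease, with cephaloridine set to 100.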
Sequence of Beta-lactamase TEM (Escherichia coli) (P62593 whole entry): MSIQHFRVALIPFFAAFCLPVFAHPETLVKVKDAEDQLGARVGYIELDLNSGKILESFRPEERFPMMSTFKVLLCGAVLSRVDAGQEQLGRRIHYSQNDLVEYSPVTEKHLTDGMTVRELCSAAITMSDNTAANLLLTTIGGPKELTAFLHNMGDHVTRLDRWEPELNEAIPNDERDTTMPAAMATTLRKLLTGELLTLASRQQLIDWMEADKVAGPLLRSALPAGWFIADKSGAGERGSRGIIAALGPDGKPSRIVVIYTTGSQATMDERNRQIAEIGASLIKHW

The next assay relates to Klebsiella pneumoniae. The experiment in a line: Inhibitory concentration of compound was tested against gram negative Klebsiella pneumoniae.
For the next assay, the system named is Klebsiella. The experiment in a line: Inhibitory concentration of compound was tested against gram negative Klebsiella sp 363. Type of assay: functional. The gist of the method: as §1

Sequence of Beta-lactamase (Escherichia coli K-12) (P00811 whole entry): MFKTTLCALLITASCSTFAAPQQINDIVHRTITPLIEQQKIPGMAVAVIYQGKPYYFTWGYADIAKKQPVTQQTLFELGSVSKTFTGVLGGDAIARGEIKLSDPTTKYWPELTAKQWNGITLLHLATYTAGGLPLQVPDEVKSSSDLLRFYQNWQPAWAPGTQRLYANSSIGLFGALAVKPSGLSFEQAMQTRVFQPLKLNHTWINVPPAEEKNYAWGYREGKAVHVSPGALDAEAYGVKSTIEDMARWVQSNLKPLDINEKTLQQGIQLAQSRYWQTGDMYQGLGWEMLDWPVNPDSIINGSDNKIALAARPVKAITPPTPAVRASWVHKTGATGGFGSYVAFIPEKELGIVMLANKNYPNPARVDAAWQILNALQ

One may read the MIC as the lowest concentration found to suppress growth. A higher MIC goes with a need for much substance. Consider `CC1=C(C(=O)O)N2C(=O)C(NC(=O)CSC(F)(F)F)C2SC1` (stereo not given), for which the MIC in the assay on Escherichia coli [1] is more than 100 µg/mL; in the assay with Escherichia coli [3], 25 µg/mL (≈ 70.2 µM); in the assay with Escherichia coli [6], 50 µg/mL (≈ 140 µM); in the assay on Proteus mirabilis, 50 µg/mL (≈ 140 µM); in the assay with Klebsiella pneumoniae, 50 µg/mL (≈ 140 µM); in the assay on Klebsiella, more than 100 µg/mL. In addition, the Relative hydrolysis rate in [2] worked out at 6.2; in assay [4] it was 160; in [5], 750; in [7], 1.5.
